From ChEMBL document CHEMBL3853359, “NO Photoreleaser-Deoxyadenosine and -Bile Acid Derivative Bioconjugates as Novel Potential Photochemotherapeutics” (ACS Med Chem Lett, 2016)
Activity calls are given as the source filed them. No cut-off for these calls is given here.

Assays:
[1] = Cytotoxicity against human K562 assessed as cell growth inhibition incubated for 72 hrs under dark condition by MTT assay; type: toxicity, cell-based; settings: for IC50 at 72 h: K562 cells; for growth inhibition (GI): k562, 72 h
Summary of the method: (§1)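 MTT read-out after 72 h continuous exposure in the dark. Test concentrations were 10, 25 and 50 μM for K562 leukaemia and HCT116 colon carcinoma cells, and up to 100 μM for normal human skin fibroblasts. IC50 was taken from dose–response curves, as the mean ± SD of three independent experiments.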

[2] = Cytotoxicity against human HCT116 assessed as cell growth inhibition incubated for 72 hrs under dark condition by MTT assay; type: toxicity, cell-based, HCT-116; settings: for IC50 at 72 h: HCT116 cells; for growth inhibition (GI): hct-116, 72 h; summary of the method: as §1
[3] = Cytotoxicity against human fibroblasts assessed as cell growth inhibition incubated for 72 hrs under dark condition by MTT assay; type: toxicity, cell-based, Fibroblast; summary of the method: as §1
[4] = Stability of the compound in phosphate buffer at 50 uM and pH 7.4 under dark condition; type: physicochemical; settings: pH 7.4, 50 µM
Summary of the method: (§2)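 NO was monitored directly in real time with an amperometric NO electrode (nanomolar sensitivity). Samples were 50 μM solutions in 10 mM phosphate buffer, pH 7.4, with 0.5% DMSO, kept in the dark and then illuminated with visible light (λ = 420 nm, 1.5 mW cm–2).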

[5] = Induction of NO release in phosphate buffer at 50 uM and pH 7.4 upon 1.5 mW/cm2 visible-light irradiation; type: physicochemical; settings: pH 7.4, 50 µM; summary of the method: as §2
[6] = (§3) Photocytotoxicity against human HCT116 cells assessed as cell growth inhibition incubated for 72 hrs after exposure to 7 mW/cm2 of light-irradiation for 40 mins by MTT assay; type: functional, cell-based; settings: HCT-116, light or radiation study
Summary of the method: (§4)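 HCT116 cells with compound were irradiated with visible light (λ = 420 nm, 7 mW cm–2) for 40 min, then incubated to 72 h. Growth inhibition was read by MTT. IC50 was taken from dose–response curves, as the mean ± SD of three independent experiments.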

HCT-116 = assay: as §3; type: functional, cell-based; summary of the method: as §4
[7] = Photoreactivity of the compound in phosphate buffer assessed as photobleaching of visible band at 50 uM and pH 7.4 upon 7 mW/cm2 of light-irradiation measured up to 70 mins; type: physicochemical; settings: pH 7.4, 70 min
Summary of the method: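 50 μM solutions in 10 mM phosphate buffer, pH 7.4, with 0.5% DMSO were irradiated at λ = 420 nm, 7 mW cm–2, from 0 to 70 min. Absorption spectral changes were recorded, and kinetic profiles were followed at λmax and fitted linearly.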

[8] = Ratio of cytotoxicity against human HCT116 cells assessed as cell growth inhibition at 50 uM incubated for 72 hrs under dark condition by MTT assay to photocytotoxicity against human HCT116 cells assessed as cell growth inhibition at 50 uM incubated for 72 hrs after exposure to 7 mW/cm2 of light-irradiation for 40 mins by MTT assay

Stability [4] | Activity [5] | Activity [7] | SMILES | IC50 at 72 h [1] | growth inhibition (GI) [1] | IC50 at 72 h [2] | growth inhibition (GI) [2] | IC50 at 72 h [3] | IC50 [6] | Activity (HCT-116) | Ratio [8]
Stable | Active | – | C[C@H](CCC(=O)O)[C@H]1CC[C@H]2[C@@H]3[C@@H](O)C[C@@H]4C[C@H](n5cc(CCCNc6ccc([N+](=O)[O-])c(C(F)(F)F)c6)nn5)CC[C@]4(C)[C@H]3CC[C@]12C | 31.6 µM | Dose-dependent effect | 14 µM | Dose-dependent effect | > 100 µM | – | – | –
Stable | Active | Active | Nc1ncnc2c1nc(SCCCCCNc1ccc([N+](=O)[O-])c(C(F)(F)F)c1)n2[C@H]1C[C@H](O)[C@@H](CO)O1 | 68.1 µM | Dose-dependent effect | 66.2 µM | Dose-dependent effect | > 100 µM | 31 µM | Active | 2
– | – | – | C[C@H](CCC(=O)O)[C@H]1CC[C@H]2[C@@H]3[C@H](O)C[C@@H]4C[C@H](n5cc(CCCNc6ccc([N+](=O)[O-])c(C(F)(F)F)c6)nn5)CC[C@]4(C)[C@H]3CC[C@]12C | 24 µM | – | 21 µM | – | 32 µM | – | – | –
